Assay outcomes from PubChem BioAssay.
b-catenin transl: beta-catenin nuclear translocation modulation. AID 1665. HeLa beta-catenin nuclear translocation, immunofluorescence imaging. nuclear translocation activity, % at 5 µM. hit rate 0.3% among 190,000;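 active = nuclear translocation activity above 50% at 5 µM, with a well cell count of 50 or more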;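 note: per-cell ratio of nuclear to cytoplasmic median beta-catenin stain intensity; plate controls were DMSO negative control for no effect and GSK-3 inhibitor IX positive control for full effect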
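Test system: human HeLa cells, native beta-catenin. Compound dosing: 5 µM primary single dose, 0.1% DMSO, 0.02–20 µM confirmation series. Incubation: compound exposure 24 h at 37°C. Detection: beta-catenin immunostaining with DAPI counterstain, 20x imaging, 6 fields/well. Read-out basis: Nuclear/cytoplasmic beta-catenin signal ratio, % activation.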
MT stabilizer: microtubule stabilization, imaging screen | HeLa tubulin immunostaining HCS, 24 h; share of cells brighter than vehicle mean+2SD | % tubulin-high responders, % at 10 µM | hit rate 0.83% among 200,000 | AID 2205;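 active = plate Z-score above 3 for both tubulin-high and condensed-nucleus cell shares, with cell loss under 80%, at 10 µM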;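 note: anti alpha tubulin signal scored within the nucleus-defined area of each cell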
HSV augment: increases HSV replication in cells | maximum fold increase | hit rate 0.005% among 220,000 | HSV replication augmentation in cells, fold increase; in the data active = maximum fold increase above about 1.5; tested in PC3 cells
Dynein cargo inh: blocks dynein driven cargo transport along microtubules. z-score, hits read low. AID 1381. 3617.4 mouse cells, GR-EGFP nuclear translocation imaging; test concentration mostly 20 µM; stimulated with dexamethasone, 1 µM; stronger effect = lower value. hit rate 0.47% among 220,000;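 active = plate z-score of nuclear minus cytoplasmic receptor signal below a set negative limit, without overly bright fluorescence or cell loss, cut at about -3.5 in these data, passing the limit was not always enough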;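 note: z-score of nuclear minus cytoplasmic ring GR-EGFP intensity difference per well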
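Also added: dexamethasone, 1.0 µM final. Medium: tet-free, stripped-serum medium. Detection: fixed, Hoechst-stained cells imaged at 10x for EGFP. Read-out: nuclear-to-cytoplasmic GR-EGFP distribution per well. Times: induction 48 h, compound 1 h, agonist 30 min.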
Lmaj promast: Leishmania major promastigote growth inhibition; inhibition, % at 10 µM; Leishmania major promastigotes, resazurin fluorescence viability; hit rate 9% among 200,000; AID 1063; in the data active = inhibition above about 50%;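 note: promastigotes grown with compound for 44 hours at 28 °C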
* = called active by the depositor. Compounds with a hit are over-represented: about 8.9% of the library has one in this group of screens.

CCCc1cc(=O)n2c([nH]c3ccccc32)c1C#N was read as b-catenin transl 0, MT stabilizer 2, HSV augment inactive, Dynein cargo inh 1.8 and Lmaj promast 25.
For Cc1cccc(Nc2nc(-c3c(C)nc4ccccn34)cs2)c1 the results were b-catenin transl 38, MT stabilizer 21*, HSV augment inactive, Dynein cargo inh 1.4 and Lmaj promast 48.
For COc1ccccc1NC(=O)CSc1nnc(CSc2nc(C)cc(C)n2)o1 the results were b-catenin transl 1, MT stabilizer 4, HSV augment inactive, Dynein cargo inh -0.63 and Lmaj promast -6.
For COc1ccc(C2CC(c3ccc4ccccc4c3)=NN2C(=O)CNC2CCCCC2)cc1 (stereo not given) the results were b-catenin transl 0, MT stabilizer 3, HSV augment inactive, Dynein cargo inh 0.72 and Lmaj promast 100*.
Screening CCOC(=O)N1CCN(CCC(=O)Nc2ccc(Br)cc2)CC1 returned b-catenin transl -4, MT stabilizer 2, HSV augment inactive, Dynein cargo inh 2 and Lmaj promast 4.
`Cc1nc2sc3c(c2c(=N)n1N)CCCC3` gave b-catenin transl -2, MT stabilizer 5, HSV augment inactive, Dynein cargo inh -0.19 and Lmaj promast 4.
CCc1ccc(CCC(=O)Nc2ccc(C)cc2C)o1 was read as b-catenin transl 3, MT stabilizer 5, HSV augment inactive, Dynein cargo inh -0.5 and Lmaj promast -1.
Screening CCOC(=O)COc1cccc2c(=O)n(CC(=O)NCc3ccc(F)cc3)ccc12 returned b-catenin transl 74*, HSV augment inactive and Dynein cargo inh -0.93.
Screening CC(C)c1ccc(/C=C/C(=O)NCCC2=CCCCC2)cc1 returned b-catenin transl 0, MT stabilizer 3, HSV augment inactive, Dynein cargo inh 0.49 and Lmaj promast 4.
O=C(c1cccc(C(F)(F)F)c1)C1CCCN(Cc2cccn2-c2ncccn2)C1 (stereo not given) was read as b-catenin transl 6, MT stabilizer 3, HSV augment inactive, Dynein cargo inh -0.062 and Lmaj promast 28.
`Cc1nnc(NS(=O)(=O)c2ccc(N)cc2)s1` gave MT stabilizer 3, HSV augment inactive, Dynein cargo inh 0.33 and Lmaj promast -8.
C=CCNc1ncnc2c1cnn2-c1ccc(Cl)cc1 was read as b-catenin transl -2, MT stabilizer 5, HSV augment inactive, Dynein cargo inh 0.48 and Lmaj promast -3.
`Cc1nn(CC(=O)NCc2cccnc2)c(=O)c2ccccc12` gave b-catenin transl 2, MT stabilizer 3, HSV augment inactive, Dynein cargo inh -0.75 and Lmaj promast 51*.
`O=C1c2cccc3cccc(c23)C(=O)N1CCN1CCN(CC(O)COc2ccccc2)CC1` (stereo not given) gave b-catenin transl 0, MT stabilizer 5, HSV augment inactive, Dynein cargo inh -0.71 and Lmaj promast 97*.
`CCOC(=O)c1ccccc1NC(=O)CSc1nncn1C` gave b-catenin transl -1, MT stabilizer 2, HSV augment inactive, Dynein cargo inh 0.23 and Lmaj promast -3.
c1ccc(CN2CCOCC2)cc1 was read as b-catenin transl -2, MT stabilizer 1, HSV augment inactive, Dynein cargo inh 0.97 and Lmaj promast -5.
`O=C(Nc1ccc(Br)cn1)c1cccc2c1-c1ccccc1C2=O` gave b-catenin transl 1, MT stabilizer 36*, HSV augment inactive, Dynein cargo inh 1.4 and Lmaj promast 1.
COc1ccc(S(=O)(=O)N2CCCCCC2)cc1N(C)S(=O)(=O)c1ccc(C)cc1 was read as b-catenin transl -2, MT stabilizer 2, HSV augment inactive, Dynein cargo inh 0.52 and Lmaj promast 51*.
Screening CCc1ccc2c(c1)C(c1ccncc1)=NNC(c1ccccc1)=N2 returned b-catenin transl 0, MT stabilizer 3, HSV augment inactive, Dynein cargo inh -0.63 and Lmaj promast 55*.
O=C1c2ccccc2C(=O)N1c1nc2nccc(-c3ccccc3)n2n1 was read as b-catenin transl 1, MT stabilizer 1, HSV augment inactive, Dynein cargo inh 1.7 and Lmaj promast -4.
Screening O=C(CSc1ccc(Cl)cc1)Nc1cccc(NC(=O)c2ccco2)c1 returned b-catenin transl 1, MT stabilizer 3, HSV augment inactive, Dynein cargo inh -0.51 and Lmaj promast 97*.
`Nc1ccc2c(c1)C(=O)Cc1ccccc1S2` gave b-catenin transl 1, MT stabilizer 3, HSV augment inactive, Dynein cargo inh 1.1 and Lmaj promast 2.
For CCCCNC(=O)CCn1nc(-c2ccc(Cl)cc2)c2ccccc2c1=O the results were b-catenin transl -1, HSV augment inactive and Dynein cargo inh 0.032.
Screening COc1ccc(-n2c(Cc3cccn3C)nnc2SCC(=O)N2CCCc3ccccc32)cc1 returned b-catenin transl 2, MT stabilizer 5, HSV augment inactive, Dynein cargo inh 0.72 and Lmaj promast 63*.
`CCOc1ccc2c(c1)/C(=N/N1C(=O)c3ccccc3C1=O)C(=O)N2` gave b-catenin transl 0, MT stabilizer 3, HSV augment inactive, Dynein cargo inh -0.77 and Lmaj promast -13.
O=C(CSc1nnc2scc(-c3ccccc3)n12)N1CCCc2ccccc21 was read as b-catenin transl -6, MT stabilizer 2, HSV augment inactive, Dynein cargo inh -0.7 and Lmaj promast 0.
For CC(=O)Oc1ccc(N2C(=O)CC(N3CCOCC3)C2=O)cc1 (stereo not given) the results were b-catenin transl -1, MT stabilizer 2, HSV augment inactive, Dynein cargo inh -0.23 and Lmaj promast -3.
`O=C(NCc1ccc2c(c1)OCO2)C1CCN(S(=O)(=O)c2cccc3nsnc23)CC1` gave b-catenin transl -1, MT stabilizer 5, Dynein cargo inh 0.5 and Lmaj promast 2.
For C=CCc1ccc(OCC(O)COCC)c(OC)c1 (stereo not given) the results were b-catenin transl -3, MT stabilizer 8, HSV augment inactive, Dynein cargo inh -0.65 and Lmaj promast -4.
`Oc1[nH]c2ccccc2c1N=Nc1nc(Nc2ccccc2)nc(N2CCOCC2)n1` gave b-catenin transl 0, HSV augment inactive and Dynein cargo inh -0.69.
`Cc1cccc(Nc2nc(-c3ccc4c(c3)OCCO4)cs2)c1` gave b-catenin transl -1, MT stabilizer 18*, HSV augment inactive, Dynein cargo inh 0.46 and Lmaj promast 6.
Screening CC(C)c1cc(C(=O)NC2CCCCC2)no1 returned b-catenin transl 0, MT stabilizer 4, HSV augment inactive, Dynein cargo inh 1.9 and Lmaj promast -3.
